Results from ChEMBL document CHEMBL5696442, “Discovery of type II inhibitors of TGFβ-activated kinase 1 (TAK1) and mitogen-activated protein kinase kinase kinase kinase 2 (MAP4K2)” (J Med Chem, 2015).

Experiments:
[1] = biological target: Tyrosine-protein kinase Fer (Homo sapiens, UniProt P16591); test: Inhibition of FER Lys1 labeling site in human Huh-7 cell lysate at 1 uM by KiNativ Profiling analysis relative to control; format: subcellular
[2] = biological target: T1, Ephrin type-B receptor 4 (Homo sapiens) (UniProt P54760); test: Inhibition of EphB4 ACT labeling site in human A-375 cells at 5 uM by KiNativ Profiling analysis relative to control; format: cell-based
T1 sequence (whole entry): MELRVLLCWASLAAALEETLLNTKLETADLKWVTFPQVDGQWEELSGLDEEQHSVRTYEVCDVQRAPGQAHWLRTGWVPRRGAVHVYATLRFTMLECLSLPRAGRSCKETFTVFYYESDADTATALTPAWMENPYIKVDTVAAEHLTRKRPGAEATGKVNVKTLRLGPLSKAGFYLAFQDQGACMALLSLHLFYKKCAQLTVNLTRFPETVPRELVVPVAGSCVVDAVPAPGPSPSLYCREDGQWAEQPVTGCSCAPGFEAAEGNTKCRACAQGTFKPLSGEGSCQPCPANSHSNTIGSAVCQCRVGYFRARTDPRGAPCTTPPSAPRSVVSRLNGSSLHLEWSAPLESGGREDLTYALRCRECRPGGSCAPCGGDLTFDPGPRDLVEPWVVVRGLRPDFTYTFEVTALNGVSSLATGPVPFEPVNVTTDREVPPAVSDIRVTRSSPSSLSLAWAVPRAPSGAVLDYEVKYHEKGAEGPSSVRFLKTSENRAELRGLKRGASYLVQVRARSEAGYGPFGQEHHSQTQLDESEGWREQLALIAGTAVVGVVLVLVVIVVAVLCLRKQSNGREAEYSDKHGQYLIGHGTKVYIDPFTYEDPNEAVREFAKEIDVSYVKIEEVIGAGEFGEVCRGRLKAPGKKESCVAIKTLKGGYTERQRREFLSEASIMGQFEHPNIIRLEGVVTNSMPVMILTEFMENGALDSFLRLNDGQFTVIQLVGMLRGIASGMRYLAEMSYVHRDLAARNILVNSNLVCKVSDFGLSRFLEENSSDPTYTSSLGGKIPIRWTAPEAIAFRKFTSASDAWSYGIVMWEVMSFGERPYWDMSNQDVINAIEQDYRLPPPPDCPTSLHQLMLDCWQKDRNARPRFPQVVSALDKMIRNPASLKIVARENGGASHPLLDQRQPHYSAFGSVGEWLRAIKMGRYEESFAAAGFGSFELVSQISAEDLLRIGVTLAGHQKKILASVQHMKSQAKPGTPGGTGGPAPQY
Summary of the method: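 Live A375 melanoma cells were treated with compound at 0.5 or 5 μM, then lysed. Lysates were labeled with a lysine-reactive ATP or ADP-biotin probe. The read-out was protection of each kinase probe-labeling site from labeling, relative to control.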

[3] = biological target: Calcium/calmodulin-dependent protein kinase type 1 (Homo sapiens) (UniProt Q14012); test: Inhibition of CAMK1 alpha Lys1 labeling site in human A-375 cells at 0.5 uM by KiNativ Profiling analysis relative to control; format: cell-based
Sequence of Calcium/calmodulin-dependent protein kinase type 1 (Homo sapiens) (Q14012 whole entry, looked up): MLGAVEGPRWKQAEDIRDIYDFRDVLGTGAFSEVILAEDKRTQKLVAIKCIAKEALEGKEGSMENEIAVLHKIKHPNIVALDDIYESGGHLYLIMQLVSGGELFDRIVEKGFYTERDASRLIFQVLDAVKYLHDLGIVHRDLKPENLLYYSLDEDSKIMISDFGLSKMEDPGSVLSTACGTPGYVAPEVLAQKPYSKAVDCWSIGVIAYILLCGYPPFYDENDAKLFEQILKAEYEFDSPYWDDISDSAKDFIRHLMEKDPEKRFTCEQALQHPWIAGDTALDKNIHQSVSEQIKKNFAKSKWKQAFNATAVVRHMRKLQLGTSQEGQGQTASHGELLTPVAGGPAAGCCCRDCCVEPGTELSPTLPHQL
Summary of the method: (§1)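 Intact A375 melanoma cells were treated with compound at 5 or 0.5 μM, then lysed. Lysate kinases were labeled with a lysine-reactive ATP or ADP-biotin probe (KiNativ). Inhibition is read as protection of each kinase labeling site from probe labeling.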

[4] = biological target: Casein kinase II subunit alpha (Homo sapiens) (UniProt P68400); test: Inhibition of CK2a1 Protein Kinase Domain in human A-375 cells at 5 uM by KiNativ Profiling analysis relative to control; format: cell-based; summary of the method: as §1
Sequence of Casein kinase II subunit alpha (Homo sapiens) (P68400 whole entry, looked up, the tested form may be a part): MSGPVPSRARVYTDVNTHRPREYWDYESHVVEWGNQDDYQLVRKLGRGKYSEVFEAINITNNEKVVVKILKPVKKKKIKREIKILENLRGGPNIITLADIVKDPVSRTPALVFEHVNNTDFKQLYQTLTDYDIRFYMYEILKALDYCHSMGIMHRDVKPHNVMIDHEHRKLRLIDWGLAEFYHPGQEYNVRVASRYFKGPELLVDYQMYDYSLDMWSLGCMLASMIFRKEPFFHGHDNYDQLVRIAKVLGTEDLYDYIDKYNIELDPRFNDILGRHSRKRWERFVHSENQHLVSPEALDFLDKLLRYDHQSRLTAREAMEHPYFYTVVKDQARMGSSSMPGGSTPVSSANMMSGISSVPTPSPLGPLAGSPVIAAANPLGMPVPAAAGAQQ

[5] = biological target: Ribosomal protein S6 kinase alpha-1 (Homo sapiens) (UniProt Q15418); test: Inhibition of RSK1 domain2 Lys2 labeling site in human A-375 cells at 5 uM by KiNativ Profiling analysis relative to control; format: cell-based
Sequence of Ribosomal protein S6 kinase alpha-1 (Homo sapiens) (Q15418 whole entry, the tested form may be a part): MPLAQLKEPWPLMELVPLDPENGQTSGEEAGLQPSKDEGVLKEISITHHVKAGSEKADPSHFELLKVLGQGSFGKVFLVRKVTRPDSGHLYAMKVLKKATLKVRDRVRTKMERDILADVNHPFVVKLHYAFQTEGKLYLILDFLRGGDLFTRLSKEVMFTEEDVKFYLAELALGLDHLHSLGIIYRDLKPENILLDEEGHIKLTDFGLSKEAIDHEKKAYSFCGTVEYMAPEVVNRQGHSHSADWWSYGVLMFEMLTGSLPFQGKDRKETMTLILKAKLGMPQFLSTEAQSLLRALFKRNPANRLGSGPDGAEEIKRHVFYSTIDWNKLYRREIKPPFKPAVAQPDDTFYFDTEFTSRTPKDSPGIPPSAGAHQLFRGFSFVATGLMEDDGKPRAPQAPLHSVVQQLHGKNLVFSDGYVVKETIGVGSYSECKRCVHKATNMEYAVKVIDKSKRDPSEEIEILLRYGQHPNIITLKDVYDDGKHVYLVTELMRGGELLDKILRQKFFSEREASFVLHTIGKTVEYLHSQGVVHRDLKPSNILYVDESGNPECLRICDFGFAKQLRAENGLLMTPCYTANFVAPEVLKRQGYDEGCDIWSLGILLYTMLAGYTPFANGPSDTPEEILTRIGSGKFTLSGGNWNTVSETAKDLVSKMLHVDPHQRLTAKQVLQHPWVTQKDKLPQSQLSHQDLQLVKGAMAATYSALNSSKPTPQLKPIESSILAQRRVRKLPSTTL
Summary of the method: (§2)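 Live A375 melanoma cells treated with compound at 5 or 0.5 μM, then lysed. Lysate kinases were labeled with a lysine-reactive ATP or ADP-biotin probe. Inhibition was read as protection of labeling sites from the probe.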

[6] = biological target: Mitogen-activated protein kinase kinase kinase 4 (Homo sapiens) (UniProt Q9Y6R4); test: Inhibition of MAP3K4 Lys2 labeling site in human A-375 cells at 0.5 uM by KiNativ Profiling analysis relative to control; format: cell-based
Sequence of Mitogen-activated protein kinase kinase kinase 4 (Homo sapiens) (Q9Y6R4 whole entry, the tested form may be a part): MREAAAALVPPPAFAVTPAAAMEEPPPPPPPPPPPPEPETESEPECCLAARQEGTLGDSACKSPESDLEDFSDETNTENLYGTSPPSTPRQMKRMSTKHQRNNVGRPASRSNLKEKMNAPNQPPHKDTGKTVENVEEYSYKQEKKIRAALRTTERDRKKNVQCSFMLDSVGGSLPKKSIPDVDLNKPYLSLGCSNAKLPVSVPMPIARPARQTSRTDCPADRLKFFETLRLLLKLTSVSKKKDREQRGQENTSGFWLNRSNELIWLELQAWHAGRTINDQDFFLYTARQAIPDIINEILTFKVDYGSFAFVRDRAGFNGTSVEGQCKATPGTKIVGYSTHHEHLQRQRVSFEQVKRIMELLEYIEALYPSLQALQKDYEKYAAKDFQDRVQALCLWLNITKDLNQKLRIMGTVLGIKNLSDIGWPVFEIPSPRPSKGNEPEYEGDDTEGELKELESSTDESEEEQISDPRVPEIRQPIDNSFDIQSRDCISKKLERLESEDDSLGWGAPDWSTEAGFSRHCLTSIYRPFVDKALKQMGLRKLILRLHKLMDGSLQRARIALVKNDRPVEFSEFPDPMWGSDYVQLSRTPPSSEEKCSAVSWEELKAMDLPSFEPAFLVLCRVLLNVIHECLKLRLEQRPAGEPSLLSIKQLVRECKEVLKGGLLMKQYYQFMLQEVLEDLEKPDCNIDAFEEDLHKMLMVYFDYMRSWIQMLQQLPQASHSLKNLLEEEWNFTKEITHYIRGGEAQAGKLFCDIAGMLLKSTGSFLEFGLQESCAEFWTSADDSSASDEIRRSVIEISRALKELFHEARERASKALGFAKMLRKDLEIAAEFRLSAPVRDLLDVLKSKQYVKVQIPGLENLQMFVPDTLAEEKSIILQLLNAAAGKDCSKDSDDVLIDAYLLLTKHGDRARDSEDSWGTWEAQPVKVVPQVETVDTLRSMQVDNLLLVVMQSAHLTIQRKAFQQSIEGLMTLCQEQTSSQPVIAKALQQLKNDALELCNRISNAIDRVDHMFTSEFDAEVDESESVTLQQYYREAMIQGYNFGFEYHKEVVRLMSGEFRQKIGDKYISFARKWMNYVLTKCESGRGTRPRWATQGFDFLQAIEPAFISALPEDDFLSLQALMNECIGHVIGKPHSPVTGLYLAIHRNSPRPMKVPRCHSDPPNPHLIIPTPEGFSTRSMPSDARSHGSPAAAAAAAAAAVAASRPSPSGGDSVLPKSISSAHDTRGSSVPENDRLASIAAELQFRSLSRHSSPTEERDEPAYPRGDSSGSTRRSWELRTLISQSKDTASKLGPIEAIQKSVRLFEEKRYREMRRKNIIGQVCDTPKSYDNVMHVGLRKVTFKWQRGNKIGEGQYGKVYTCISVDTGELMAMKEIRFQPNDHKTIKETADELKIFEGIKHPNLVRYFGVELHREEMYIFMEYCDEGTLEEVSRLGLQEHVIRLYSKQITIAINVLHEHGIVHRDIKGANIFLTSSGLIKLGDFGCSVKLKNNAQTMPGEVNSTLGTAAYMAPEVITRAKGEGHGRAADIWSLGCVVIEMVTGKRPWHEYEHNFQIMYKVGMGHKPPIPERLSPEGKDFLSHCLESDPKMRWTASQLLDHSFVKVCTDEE

[7] = biological target: Ribosomal protein S6 kinase alpha-1 (Homo sapiens) (UniProt Q15418); test: Inhibition of RSK1 Protein Kinase Domain in human A-375 cells at 0.5 uM by KiNativ Profiling analysis relative to control; format: cell-based; summary of the method: as §2
[8] = biological target: Wee1-like protein kinase (Homo sapiens) (UniProt P30291); test: Inhibition of Wee1 Lys2 labeling site in human A-375 cells at 0.5 uM by KiNativ Profiling analysis relative to control; format: cell-based
Sequence of Wee1-like protein kinase (Homo sapiens) (P30291 whole entry, looked up, canonical isoform): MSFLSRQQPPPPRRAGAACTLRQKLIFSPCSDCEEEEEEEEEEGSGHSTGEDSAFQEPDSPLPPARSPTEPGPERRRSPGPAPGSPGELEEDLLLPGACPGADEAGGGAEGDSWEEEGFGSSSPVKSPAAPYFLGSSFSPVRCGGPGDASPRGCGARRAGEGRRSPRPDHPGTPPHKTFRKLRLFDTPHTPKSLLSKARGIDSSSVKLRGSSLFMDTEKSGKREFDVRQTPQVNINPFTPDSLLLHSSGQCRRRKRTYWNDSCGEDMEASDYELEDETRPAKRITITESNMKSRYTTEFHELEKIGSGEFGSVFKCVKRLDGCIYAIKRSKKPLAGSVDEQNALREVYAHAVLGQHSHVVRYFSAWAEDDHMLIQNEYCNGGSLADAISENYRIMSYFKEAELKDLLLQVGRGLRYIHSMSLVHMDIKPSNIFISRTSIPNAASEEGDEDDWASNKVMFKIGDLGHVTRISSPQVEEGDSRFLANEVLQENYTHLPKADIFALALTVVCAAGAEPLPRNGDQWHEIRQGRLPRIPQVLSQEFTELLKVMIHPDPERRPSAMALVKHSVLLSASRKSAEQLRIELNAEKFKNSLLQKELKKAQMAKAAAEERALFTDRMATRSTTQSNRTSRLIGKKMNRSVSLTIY

[9] = biological target: T2, Phosphatidylinositol 4,5-bisphosphate 3-kinase catalytic subunit delta isoform (Homo sapiens) (UniProt O00329); test: Inhibition of PIK3CD ATP labeling site in human A-375 cells at 0.05 uM by KiNativ Profiling analysis relative to control; format: cell-based
T2 sequence (whole entry): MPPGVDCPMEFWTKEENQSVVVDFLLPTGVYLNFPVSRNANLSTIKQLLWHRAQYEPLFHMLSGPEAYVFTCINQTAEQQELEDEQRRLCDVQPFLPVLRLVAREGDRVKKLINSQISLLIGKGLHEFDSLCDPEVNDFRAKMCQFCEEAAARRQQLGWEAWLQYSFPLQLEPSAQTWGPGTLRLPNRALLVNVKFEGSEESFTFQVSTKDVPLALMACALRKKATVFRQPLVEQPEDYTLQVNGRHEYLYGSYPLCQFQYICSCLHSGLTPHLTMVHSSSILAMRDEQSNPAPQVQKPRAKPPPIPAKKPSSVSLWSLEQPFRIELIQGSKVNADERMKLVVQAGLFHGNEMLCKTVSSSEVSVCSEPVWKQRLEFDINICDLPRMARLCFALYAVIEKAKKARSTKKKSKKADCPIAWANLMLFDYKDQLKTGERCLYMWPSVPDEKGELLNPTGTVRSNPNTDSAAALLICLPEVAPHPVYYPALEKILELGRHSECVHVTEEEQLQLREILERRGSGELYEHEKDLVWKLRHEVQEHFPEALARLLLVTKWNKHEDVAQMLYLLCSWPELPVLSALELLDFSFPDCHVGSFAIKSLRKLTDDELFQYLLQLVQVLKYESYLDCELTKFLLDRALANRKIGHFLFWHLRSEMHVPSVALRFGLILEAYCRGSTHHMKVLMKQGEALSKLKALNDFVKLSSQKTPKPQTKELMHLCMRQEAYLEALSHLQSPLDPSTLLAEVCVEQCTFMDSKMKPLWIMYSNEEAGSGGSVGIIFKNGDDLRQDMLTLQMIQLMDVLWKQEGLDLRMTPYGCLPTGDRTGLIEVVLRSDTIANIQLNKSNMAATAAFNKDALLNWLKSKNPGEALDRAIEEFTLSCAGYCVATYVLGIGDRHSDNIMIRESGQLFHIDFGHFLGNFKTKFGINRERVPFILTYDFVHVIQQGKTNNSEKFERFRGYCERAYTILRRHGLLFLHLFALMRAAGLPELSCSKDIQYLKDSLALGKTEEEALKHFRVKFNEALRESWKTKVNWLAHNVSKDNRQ

Sequence of Tyrosine-protein kinase Fer (P16591 whole entry, looked up): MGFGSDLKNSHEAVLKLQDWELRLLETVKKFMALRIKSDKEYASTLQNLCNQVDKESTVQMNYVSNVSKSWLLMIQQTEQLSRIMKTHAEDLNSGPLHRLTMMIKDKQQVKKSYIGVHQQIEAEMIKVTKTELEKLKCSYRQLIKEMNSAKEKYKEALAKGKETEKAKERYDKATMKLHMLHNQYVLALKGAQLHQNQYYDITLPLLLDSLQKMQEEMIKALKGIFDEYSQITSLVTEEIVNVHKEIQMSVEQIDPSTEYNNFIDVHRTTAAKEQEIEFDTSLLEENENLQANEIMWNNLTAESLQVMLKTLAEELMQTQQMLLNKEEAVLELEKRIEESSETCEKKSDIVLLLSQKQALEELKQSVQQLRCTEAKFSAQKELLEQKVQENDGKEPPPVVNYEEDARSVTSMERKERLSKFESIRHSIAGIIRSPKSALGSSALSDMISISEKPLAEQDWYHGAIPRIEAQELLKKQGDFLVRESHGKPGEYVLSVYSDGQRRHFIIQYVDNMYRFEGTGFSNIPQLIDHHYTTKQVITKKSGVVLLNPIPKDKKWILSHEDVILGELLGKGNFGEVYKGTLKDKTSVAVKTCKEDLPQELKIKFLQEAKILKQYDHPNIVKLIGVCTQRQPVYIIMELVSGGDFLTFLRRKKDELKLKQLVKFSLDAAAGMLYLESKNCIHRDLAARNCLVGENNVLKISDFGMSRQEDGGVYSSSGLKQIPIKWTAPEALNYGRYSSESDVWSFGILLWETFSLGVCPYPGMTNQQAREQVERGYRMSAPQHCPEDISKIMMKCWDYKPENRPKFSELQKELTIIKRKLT

Structure (SMILES)	inhibition [1] [%]	inhibition [2] [%]	inhibition [3] [%]	inhibition [4] [%]	inhibition [5] [%]	inhibition [6] [%]	inhibition [7] [%]	inhibition [8] [%]	inhibition [9] [%]
CNc1cc(Oc2cc(C(=O)Nc3cc(N4CCN(C)CC4)cc(C(F)(F)F)c3)ccc2C)ncn1	10.6	–	–	–	–	–	–	–	–
CCN1CCN(Cc2ccc(NC(=O)c3ccc(C)c(Oc4ccnc5[nH]ccc45)c3)cc2C(F)(F)F)CC1	–	-4.2	69.7	15.4	1.8	1.2	0.9	13.6	4.1
CNc1cc(Oc2cc(C(=O)Nc3cc(-n4cnc(C)c4)cc(C(F)(F)F)c3)ccc2C)ncn1	18.2	–	–	–	–	–	–	–	–
CCN1CCN(Cc2ccc(NC(=O)c3ccc(C)c(/C=C/c4cnc5[nH]ccc5c4OC)c3)cc2C(F)(F)F)CC1	–	> 90	37	1	3.9	-4.4	3.2	8	24.3
